SENP1 inh – blocks the human SENP1 SUMO protease catalytic domain; actives 0.21% (n = 360,000); recombinant SENP1 catalytic domain, CyPet-SUMO1-YPet FRET cleavage; inhibition, % at 10 µM;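 active = inhibition at least 30% at 10 µM, raw YFP signal under a set limit, fluorescence ratio 0.5 to 1.5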
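system = hSENP1 catalytic domain, recombinant | reagent = SFCypet-SUMO1-SFYpet substrate at 25 nM | doses = one dose per compound, 10 µM, 0.5% DMSO | incubation = enzyme reaction for 50 min at room temperature, dark | measured by = FRET, CFP and YFP emission | controls = no-enzyme low, enzyme-DMSO high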
Rpn11 inh – Rpn11 (human) deubiquitinase inhibition; O00487; human 26S proteasome, Ub4-pepOG fluorescence polarization; 20S core pre-blocked with epoxomicin; inhibition, % at 20 µM; actives 0.59% (n = 360,000);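 active = inhibition at 20 µM, scaled to each plate's controls, above about 33%, limit read from the data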
HNF4A DNA FP – change in binding of human HNF4 alpha to DNA | HNF4a-FITC DNA binding, fluorescence polarization, 1 h | P41235 | AID 1224865 | actives 0.3% (n = 360,000) | activity change, % at 10 µM; in the data active = activity change above about 30%, passing the limit was not always enough
TPT1 inhibitor – C. albicans TPT1 enzyme inhibition | inhibition, % at 5 µM | actives 0.81% (n = 300,000) | recombinant caTPT1, FP RNA substrate dephosphorylation | AID 1962;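 active = inhibition above the mean of all tested compounds plus 3 SD, set per screening campaign, cut at about 24% in these data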
CSN deneddyl inh – blocks human CSN-mediated cullin deneddylation; Q92905; actives 0.38% (n = 360,000); Purified CSN, SCF-Nedd8-OG deneddylation, fluorescence polarization; inhibition, % at 12.5 µM;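 active = pattern-corrected inhibition above about 35%, with an unprinted fluorescence ratio check between 0.5 and 1.5, limit read from the data, passing the limit was not always enough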
Target sequence (Q92905 whole entry, looked up, one chain of several): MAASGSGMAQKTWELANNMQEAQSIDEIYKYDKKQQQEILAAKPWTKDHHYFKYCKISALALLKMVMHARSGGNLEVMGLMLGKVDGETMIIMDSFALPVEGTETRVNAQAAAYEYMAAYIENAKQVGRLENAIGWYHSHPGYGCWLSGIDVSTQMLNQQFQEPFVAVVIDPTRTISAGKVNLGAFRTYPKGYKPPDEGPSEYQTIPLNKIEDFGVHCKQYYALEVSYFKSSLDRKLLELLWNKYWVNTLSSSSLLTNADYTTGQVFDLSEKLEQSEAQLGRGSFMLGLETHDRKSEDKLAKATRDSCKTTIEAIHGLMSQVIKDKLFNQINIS
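Assay system: HEK293T-derived human Csn5 enzyme; quantity: 0.24 nM enzyme; medium: Tris/NaCl/DTT buffer, pH 7.5; also added: substrate SCFSkp2-Nedd8OG, 10 nM; doses: 12.5 µM compound; schedule: 90 min reaction at room temperature; signal: FP; read-out: % inhibition of substrate cleavage by Csn5; benchmarks: substrate-only high control, full reaction low control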
Each line names hits and unclear results; the compound was inactive in the other large screens. Sampled rows, rich in hits. Any-hit rate of the full collection: about 1.6%.

CCCCCCn1c(O)c(C=Nc2ccccc2N2CCOCC2)c(=O)[nH]c1=S	HNF4A DNA FP 74
CC1Oc2cc3c(-c4c(O)cc(O)c5c(O)c6c(cc45)OC(C)C(C)C6=O)c(O)cc(O)c3c(O)c2C(=O)C1C (stereo not drawn)	SENP1 inh 65
CCN1C(=O)/C(=C/c2ccc3c(c2)CCN3CCCCl)C(=O)NC1=S	none
CN1CCN(c2ccc([N+](=O)[O-])c3no[n+]([O-])c23)CC1	SENP1 inh 84
C[C@]12CCC3C(CC[C@@H]4[C@H]5O[C@H]5CC[C@]34C)C1CC[C@@H]2O (stereo partly drawn)	none (no result: TPT1 inhibitor)
CN1CCN(C(=O)COc2ccc(S(=O)(=O)Nc3ccc(F)cc3)cc2)CC1	HNF4A DNA FP 43
Fc1ccccc1CN1Cc2ccccc2-n2nncc2C1	none (no result: TPT1 inhibitor)
CCP(=S)(CC)c1ccc(N(C)C)cc1	none
COC(=O)C1=C(c2c(C)noc2C)C[C@@H]2CC[C@H]1N2C(=O)N1CCCC1	none (no result: TPT1 inhibitor)
Cc1c(C=C2C(=O)N(C)C(=S)N(C)C2=O)c2ccccc2n1CC(=O)NCC1CCCO1 (stereo not drawn)	Rpn11 inh 43 (no result: TPT1 inhibitor)
N#CC(C#N)=Cc1ccc(C=C(C#N)C#N)cc1	Rpn11 inh 72 (no result: TPT1 inhibitor)
O=C1NC(=S)N(c2ccc(F)cc2)C(=O)/C1=C/c1ccco1	TPT1 inhibitor 78 (no result: SENP1 inh, Rpn11 inh, HNF4A DNA FP, CSN deneddyl inh)
O=C(Cn1cc(C=C2C(=O)NC(=O)NC2=O)c2ccccc21)NCC1CCCO1 (stereo not drawn)	none
COc1ccc(C2SCC(=O)Nc3c2c(C)nn3-c2ccccc2)cc1OC (stereo not drawn)	none
C/C(=C\c1ccc(N(C)C)cc1)[N+](=O)[O-]	none
O=C(NC1CCCCC1)N1Cc2cc(-c3cccc(F)c3)ccc2-n2nncc2C1	CSN deneddyl inh 145 (no result: TPT1 inhibitor)
Clc1ccc2c(c1)C(OC1CN3CCC1CC3)c1ccccc1CS2 (stereo not drawn)	none
CC(C)(C)N1C(=O)NC(=O)/C(=C\c2ccc3c(c2)CCN3CCCCl)C1=O	CSN deneddyl inh 39 (not shown: Rpn11 inh)
CN(C)CCSC1c2ccccc2CSc2ccccc21 (stereo not drawn)	none
COc1ccc(/C=C2/C(=O)NC(=O)N(Cc3ccco3)C2=O)cc1	TPT1 inhibitor 33 (no result: SENP1 inh, Rpn11 inh, HNF4A DNA FP, CSN deneddyl inh)
Clc1ccc(C(c2ccc(Cl)cc2)n2cc[n+](CC(OCc3ccc(Cl)cc3Cl)c3ccc(Cl)cc3Cl)c2)cc1 (stereo not drawn)	Rpn11 inh 105
CN(C)/C=C/C(=O)C(Cl)(Cl)Cl	HNF4A DNA FP 38
Oc1ccc2c3c1O[C@H]1c4[nH]c5ccccc5c4C[C@@]4(O)[C@@H](C2)N(CC2CC2)CC[C@]314	none
Nc1c(C(=O)NC2CCCC2)c2nc3ccccc3nc2n1CC1CCCO1 (stereo not drawn)	CSN deneddyl inh 46
Cc1cccc(C)c1-n1nnnc1C(c1cccs1)N1CCC(n2c(=O)[nH]c3ccccc32)CC1 (stereo not drawn)	CSN deneddyl inh 68 (no result: TPT1 inhibitor)
CCN(CC(=O)Nc1ccc(NC(C)=O)cc1)C(=O)CSC(c1ccccc1)c1ccccc1	none (no result: TPT1 inhibitor)
O=C1NC(=S)N(c2ccc(F)cc2)C(=O)/C1=C\c1ccoc1	Rpn11 inh active (no result: TPT1 inhibitor)
C#CC1(O)CCC2C3CCC4=C/C(=N/OCC(=O)NCC(=O)NC(C(=O)O)C(C)C)CC[C@]4(C)C3CC[C@@]21C (stereo partly drawn)	none (no result: TPT1 inhibitor)
CCN1/C(=C/C=C/C2=[N+](CC)c3ccccc3C2(C)C)C(C)(C)c2ccccc21	SENP1 inh 77 (not shown: Rpn11 inh, TPT1 inhibitor)
O=S(=O)(c1ccc(Cl)cc1)N1Cc2ccccc2-n2nncc2C1	none (no result: TPT1 inhibitor)
COc1ccc(NC2Oc3cc4c(cc3C(c3cc(OC)c(OC)c(OC)c3)C2C)OCO4)cc1 (stereo not drawn)	none (no result: TPT1 inhibitor)
CC1([N+](=O)[O-])COP(=O)(NC2CC2)OC1 (stereo not drawn)	none (no result: TPT1 inhibitor)
COC(=O)C1=C(C(=O)OC)SC2(S1)C(C(=O)OC)=C(C(=O)OC)Sc1c2ssc1=O	Rpn11 inh 63 (no result: TPT1 inhibitor)
COc1ccc(/C=C2\C(=O)NC(=S)N(C)C2=O)cc1C	Rpn11 inh 107
CCOC(=O)CSc1ccc(C(=O)N2CCC3(CC2)OCCO3)cc1[N+](=O)[O-]	none
Cc1cc(N2CCCC2)ccc1C=C(C#N)C#N	none
